These results are taken from ChEMBL document CHEMBL1140187, “Anti-inflammatory cembranoids from the soft corals Sinularia querciformis and Sinularia granosa” (J Nat Prod, 2008).

Each structure is given as a SMILES string.

In test [1] the test system is HeLa. As to the kind of experiment: Cytotoxicity against human HeLa cells by MTT method. Particulars: read-out: ED50. In kind it is functional.
A short description of test [2]: Cytotoxicity against human Doay cells. The format is functional, cell-based.
Test [3] deals with HeLa. As to the kind of experiment: Cytotoxicity against human HeLa cells. In kind it is functional, cell-based.
Test [4] deals with MCF7. The test can be described thus: Cytotoxicity against human MCF7 cells by MTT method. In kind it is functional. The conditions noted are these: MCF7, read-out: ED50.
For test [5], the system named is HEp-2. As to the kind of experiment: Cytotoxicity against human Hep2 cells. The format is functional, cell-based.
Test [6] can be described thus: Cytotoxicity against human Doay cells by MTT method. In kind it is functional. The conditions noted are these: read-out: ED50.
Test [7] concerns HEp-2. The test can be described thus: Cytotoxicity against human Hep2 cells by MTT method. Particulars: HEp-2, read-out: ED50. In kind it is functional.
In test [8] the test system is RAW264.7. The test can be described thus: Reduction of LPS-induced COX2 expression in mouse Raw264.7 cells at 10 uM preincubated for 5 mins before LPS challenge relative to control. Details: scale not given: the % may be the effect or the level left. In kind it is functional. A digest of the protocol: (§1)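 RAW 264.7 murine macrophages grown in DMEM with 10% heat-inactivated FBS at 37 °C, 5% CO2, plated at 3 × 10^6 cells per 60 mm dish. Compound added 5 min before LPS (0.01 µg/mL), then 16 h incubation. Lysates were analysed by Western blot against iNOS and COX-2 (1:1000), with β-actin as loading control and ECL detection. Band IOD was expressed relative to the LPS-only control; one-way ANOVA with Student-Newman-Keuls test.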

Test [9] relates to RAW264.7. As to the kind of experiment: Reduction of LPS-induced iNOS expression in mouse Raw264.7 cells at 10 uM preincubated for 5 mins before LPS challenge relative to control. In kind it is functional. The arrangement: scale not given: the % may be the effect or the level left. A digest of the protocol:
as §1

The subject of test [10] is MCF7. As to the kind of experiment: Cytotoxicity against human MCF7 cells. The format is functional, cell-based.

As for `C=C1C(=O)O[C@]2(C)CC[C@@H]1C[C@H](O)[C@@]1(C)CC[C@H](O1)[C@](C)(O)CCC2=O`, the EC50 in [1], in [4], in test [6] and in [7] was greater than 20 µg/mL in each case. In addition, the half-maximal inhibitory concentration (IC50) in test [2], in [3] and in test [5] was greater than 20 µg/mL throughout. In test [8], this compound came in with an Activity of 17.4%.
For `C=C1C(=O)O[C@]2(C)CC[C@@H]1C[C@H](OC(C)=O)[C@@]1(C)CC[C@H](O1)[C@](C)(O)CCC2=O`, the EC50 in [1], in test [4], in [6] and in [7] was greater than 20 µg/mL throughout. Also, the IC50 in [2], in test [3] and in [5] was greater than 20 µg/mL each time. The figures for the Activity in test [8] and in test [9] were 14% and 20.3%, respectively.
In the case of `C=C1C(=O)O[C@]2(C)CC[C@@H]1C[C@H](O)[C@@]1(C)CC[C@H](O1)C(=C)CC[C@H]2OC(C)=O` [GRANOSOLIDE A], the EC50 in [1], in test [4], in [6] and in [7] was greater than 20 µg/mL throughout. For the same compound, the 50% inhibitory concentration (IC50) in test [2], in test [3] and in [5] was greater than 20 µg/mL in each case.
For `C=C1C(=O)O[C@]2(C)CC[C@@H]1C[C@H](OC(C)=O)[C@@]1(C)CC[C@H](O1)C(=C)CC[C@H]2OC(C)=O` [GRANOSOLIDE B], the EC50 in [1], in [4], in test [6] and in test [7] was greater than 20 µg/mL each time. The IC50 in test [2], in test [3] and in test [5] was greater than 20 µg/mL in each case.
`C=C1C(=O)O[C@]2(C)CC[C@@H]1C[C@H](O)[C@@]1(C)CC[C@H](OC(C)=O)[C@@](C)(CCC2=O)O1` [QUERCIFORMOLIDE A]: the EC50 in test [1], in [4], in test [6] and in [7] was greater than 20 µg/mL in each case. Besides, the 50% inhibitory concentration (IC50) in test [2], in test [3], in test [5] and in test [10] was greater than 20 µg/mL throughout.
For the compound `C=C1C(=O)O[C@]2(C)CC[C@@H]1C[C@H](O)[C@@]1(C)CC[C@H](O1)[C@](C)(O)CC[C@H]2OC(C)=O` [QUERCIFORMOLIDE B], the EC50 in test [1], in test [4], in test [6] and in test [7] was greater than 20 µg/mL in each case. For the same compound, the IC50 in [2], in [3] and in test [5] was greater than 20 µg/mL throughout.
As for `C=C1C(=O)O[C@]2(C)CC[C@@H]1C[C@H](OC(C)=O)[C@@]1(C)CC[C@H](O1)[C@](C)(O)CC[C@H]2OC(C)=O` [QUERCIFORMOLIDE C], the EC50 in test [1], in [4], in test [6] and in test [7] was greater than 20 µg/mL in each case. In addition, the IC50 in test [2], in test [3] and in [5] was greater than 20 µg/mL throughout. In [9], the Activity was 23.7%.
For `C=C1C(=O)O[C@]2(C)CC[C@@H]1C[C@H](O)[C@@]1(C)CC[C@H](O1)[C@](C)(O)CC[C@H]2O` [QUERCIFORMOLIDE D], the EC50 in test [1], in test [4], in test [6] and in [7] was greater than 20 µg/mL throughout. The IC50 in test [2], in test [3] and in [5] was greater than 20 µg/mL in each case.
